The values below come from ChEMBL document CHEMBL1137943, “Synthesis and antibacterial activity of O-substituted nocathiacin I derivatives” (Bioorg Med Chem Lett, 2004).

As usually defined, the MIC is the lowest concentration found to suppress growth. A higher MIC goes with a less susceptible organism. By thermodynamic solubility is commonly meant the concentration in solution at equilibrium with solid.

SMILES strings stand for the structures. In brackets after ≈: the same amount, converted by molar mass. Where only a bound is given, the exact number is not on record here.

In one data set the test system is Enterococcus faecalis. As to the kind of experiment: Minimum concentration required to inhibit visible growth of Enterococcus faecalis A20688.
Another data set concerns Staphylococcus aureus. The data set is described as follows: Minimum concentration required to inhibit visible growth of methicillin-sensitive Staphylococcus aureus A15090. Type of data set: functional. In short, it runs like this:
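Serial microbroth dilution in Mueller–Hinton medium; final inoculum about 5 × 10^5 CFU/well; incubated at 35 °C for 18 h in ambient air. MIC is the lowest drug concentration preventing visible bacterial growth.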

Data set [1] has as its system Mus musculus. The data set is described as follows: Dose (iv) required against Staphylococcus aureus infected mice. The following applies: read-out: PD50. The data set is classed as functional.
The test system of another data set is Streptococcus pneumoniae. As to the kind of experiment: Minimum concentration required to inhibit visible growth of penicillin-resistant Streptococcus pneumoniae A28272. The data set is classed as functional. Put shortly: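 Serial microbroth dilution in 50% Mueller–Hinton/50% Todd–Hewitt medium; final inoculum about 5 × 10^5 CFU/well; incubated at 35 °C for 18 h in ambient air. MIC is the lowest drug concentration preventing visible growth.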

Data set [2] in a line: Equilibrium water solubility was determined with amorphous powders at pH 8.4. The data set is classed as ADME.
Data set [3] in a line: Equilibrium water solubility was determined with amorphous powders at pH 8.2. Type of data set: ADME.
Data set [4] can be described thus: Equilibrium water solubility was determined with amorphous powders at pH 4. Type of data set: ADME.
Data set [5] in a line: Equilibrium water solubility was determined with amorphous powders at pH 8.5. The data set is classed as ADME.
Data set [6] can be described thus: Equilibrium water solubility was determined with amorphous powders at pH 3. Type of data set: ADME.
The nature of data set [7]: Equilibrium water solubility was determined with amorphous powders at pH 3.5. The data set is classed as ADME.
For data set [8], the system named is Mus musculus. As to the kind of experiment: Dose (sc) required against Staphylococcus aureus infected mice. The following applies: read-out: PD50. Type of data set: functional. In short, it runs like this: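 Adult female ICR mice infected ip with 5–6 × 10^6 CFU of S. aureus A15090 in 7% hog gastric mucin. Drug in 10% DMSO/5% Tween 80/85% water given sc twice, at 1 and 4 h post-infection. Survival followed for 8 days; 10 mice per group, at least three doses. PD50 (mg/kg) by Spearman–Karber estimator.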

A short description of data set [9]: Equilibrium water solubility was determined with amorphous powders at pH 7.1. The data set is classed as ADME.
Data set [10] can be described thus: Equilibrium water solubility was determined with amorphous powders at pH 6.9. Type of data set: ADME.

`C=C(NC(=O)c1csc(-c2nc3c(cc2OP([O-])OC)-c2nc(cs2)C(=O)NC(C(C)O)C(=O)N/C(=C(\C)OC)c2nc(cs2)C(=O)NC2c4nc(cs4)C(=O)NC(COC(=O)c4c5c6c(cccc6n4O)COC(=O)C(OC4CC(C)(O)C(N(C)C)C(C)O4)C2OC5)c2nc-3cs2)n1)C(N)=O.[Na+]` (stereo not drawn): the minimum inhibitory concentration (MIC) with Enterococcus faecalis was found to be 0.25 µg/mL; with Staphylococcus aureus, 0.125 µg/mL; in the data set on Streptococcus pneumoniae, 0.06 µg/mL. The ED50 in the data set on Mus musculus [1] is 0.26 mg/kg. In data set [2], this compound returned a solubility (thermodynamic) of over 2200 µg/mL.

As to `C=C(NC(=O)c1csc(-c2nc3c(cc2O)-c2nc(cs2)C(=O)NC(C(C)O)C(=O)N/C(=C(\C)OC)c2nc(cs2)C(=O)NC2c4nc(cs4)C(=O)NC(COC(=O)c4c5c6c(cccc6n4OP([O-])OC)COC(=O)C(OC4CC(C)(O)C(N(C)C)C(C)O4)C2OC5)c2nc-3cs2)n1)C(N)=O.[Na+]` (stereo not drawn), the MIC in the data set on Enterococcus faecalis was determined as 0.25 µg/mL; in the data set on Staphylococcus aureus, 0.125 µg/mL; against Streptococcus pneumoniae, 0.007 µg/mL. Further, the ED50 in the data set with Mus musculus [1] was 1.6 mg/kg. Besides, the thermodynamic solubility in data set [3] was determined as 5600 µg/mL.

Turning to `C=C(NC(=O)c1csc(-c2nc3c(cc2O)-c2nc(cs2)C(=O)NC(C(C)O)C(=O)N/C(=C(\C)OC)c2nc(cs2)C(=O)NC2c4nc(cs4)C(=O)NC(COC(=O)c4c5c6c(cccc6n4OC(=O)NCCCC)COC(=O)C(OC4CC(C)(O)C(N(C)C)C(C)O4)C2OC5)c2nc-3cs2)n1)C(N)=O` (stereo not drawn), the minimum inhibitory concentration (MIC) in the data set with Enterococcus faecalis was found to be 0.03 µg/mL (≈ 0.0195 µM); in the data set with Staphylococcus aureus, 0.001 µg/mL (≈ 0.000651 µM); against Streptococcus pneumoniae it was 0.007 µg/mL (≈ 0.00456 µM).

For the compound `C=C(NC(=O)c1csc(-c2nc3c(cc2O)-c2nc(cs2)C(=O)N[C@@H]([C@@H](C)O)C(=O)N/C(=C(\C)OC)c2nc(cs2)C(=O)N[C@@H]2c4nc(cs4)C(=O)N[C@@H](COC(=O)c4c5c6c(cccc6n4O)COC(=O)[C@@H](O[C@H]4C[C@](C)(O)[C@H](N(C)C)[C@H](C)O4)[C@H]2OC5)c2nc-3cs2)n1)C(N)=O` [MJ347-81F4 A], the MIC with Enterococcus faecalis was 0.03 µg/mL (≈ 0.0209 µM); against Staphylococcus aureus it was 0.007 µg/mL (≈ 0.00487 µM); in the data set with Streptococcus pneumoniae, 0.002 µg/mL (≈ 0.00139 µM). The ED50 in the data set with Mus musculus [1] was 0.2 mg/kg. Also, the solubility (thermodynamic) in [4] was 340 µg/mL (≈ 237 µM).

`C=C(NC(=O)c1csc(-c2nc3c(cc2OP(=O)(O)OCCCl)-c2nc(cs2)C(=O)NC(C(C)O)C(=O)N/C(=C(\C)OC)c2nc(cs2)C(=O)NC2c4nc(cs4)C(=O)NC(COC(=O)c4c5c6c(cccc6n4OP(=O)(O)OCCCl)COC(=O)C(OC4CC(C)(O)C(N(C)C)C(C)O4)C2OC5)c2nc-3cs2)n1)C(N)=O` (stereo not drawn): the minimal inhibitory concentration (MIC) against Enterococcus faecalis was 4 µg/mL (≈ 2.32 µM); with Staphylococcus aureus, 4 µg/mL (≈ 2.32 µM); in the data set with Streptococcus pneumoniae, 0.5 µg/mL (≈ 0.29 µM).

With `C=C(NC(=O)c1csc(-c2nc3c(cc2OP([O-])OC)-c2nc(cs2)C(=O)NC(C(C)O)C(=O)N/C(=C(\C)OC)c2nc(cs2)C(=O)NC2c4nc(cs4)C(=O)NC(COC(=O)c4c5c6c(cccc6n4OP([O-])OC)COC(=O)C(OC4CC(C)(O)C(N(C)C)C(C)O4)C2OC5)c2nc-3cs2)n1)C(N)=O.[Na+].[Na+]` (stereo not drawn), the MIC against Enterococcus faecalis worked out at 0.25 µg/mL; in the data set on Staphylococcus aureus it was 0.25 µg/mL; in the data set with Streptococcus pneumoniae, 0.003 µg/mL. Also, the ED50 with Mus musculus [1] amounted to 5.9 mg/kg. This compound also had a thermodynamic solubility in [5] of over 10000 µg/mL.

On to `C=C(NC(=O)c1csc(-c2nc3c(cc2O)-c2nc(cs2)C(=O)NC(C(C)O)C(=O)N/C(=C(\C)OC)c2nc(cs2)C(=O)NC2c4nc(cs4)C(=O)NC(COC(=O)c4c5c6c(cccc6n4OC(=O)NCCCN4CCN(C)CC4)COC(=O)C(OC4CC(C)(O)C(N(C)C)C(C)O4)C2OC5)c2nc-3cs2)n1)C(N)=O` (stereo not drawn), for which the MIC came out at 0.003 µg/mL (≈ 0.00185 µM) with Enterococcus faecalis, 0.003 µg/mL (≈ 0.00185 µM) with Staphylococcus aureus and 0.0005 µg/mL (≈ 0.000308 µM) against Streptococcus pneumoniae. The compound also registered a thermodynamic solubility in data set [6] of over 2300 µg/mL.

For `C=C(NC(=O)c1csc(-c2nc3c(cc2O)-c2nc(cs2)C(=O)NC(C(C)O)C(=O)N/C(=C(\C)OC)c2nc(cs2)C(=O)NC2c4nc(cs4)C(=O)NC(COC(=O)c4c5c6c(cccc6n4OC(=O)NCCOCCOCCOCCOCCOCCO)COC(=O)C(OC4CC(C)(O)C(N(C)C)C(C)O4)C2OC5)c2nc-3cs2)n1)C(N)=O` (stereo not drawn), the MIC worked out at 0.06 µg/mL (≈ 0.0344 µM) in the data set on Enterococcus faecalis, 0.06 µg/mL (≈ 0.0344 µM) in the data set with Staphylococcus aureus and 0.003 µg/mL (≈ 0.00172 µM) with Streptococcus pneumoniae. In [7], this compound yielded a solubility (thermodynamic) of over 2100 µg/mL. Moreover, the ED50 with Mus musculus [8] is 0.78 mg/kg.

In [9], `C=C(NC(=O)c1csc(-c2nc3c(cc2O)-c2nc(cs2)C(=O)NC(C(C)O)C(=O)N/C(=C(\C)OC)c2nc(cs2)C(=O)NC2c4nc(cs4)C(=O)NC(COC(=O)c4c5c6c(cccc6n4OC(=O)N(C)CCO)COC(=O)C(OC4CC(C)(O)C(N(C)C)C(C)O4)C2OC5)c2nc-3cs2)n1)C(N)=O` (stereo not drawn) came in with a solubility (thermodynamic) of 3 µg/mL (≈ 1.95 µM). Moreover, the MIC in the data set on Enterococcus faecalis was found to be 0.03 µg/mL (≈ 0.0195 µM); against Staphylococcus aureus, 0.03 µg/mL (≈ 0.0195 µM); in the data set with Streptococcus pneumoniae, 0.0005 µg/mL (≈ 0.000325 µM).

As for `C=C(NC(=O)c1csc(-c2nc3c(cc2O)-c2nc(cs2)C(=O)NC(C(C)O)C(=O)N/C(=C(\C)OC)c2nc(cs2)C(=O)NC2c4nc(cs4)C(=O)NC(COC(=O)c4c5c6c(cccc6n4OC(=O)NC)COC(=O)C(OC4CC(C)(O)C(N(C)C)C(C)O4)C2OC5)c2nc-3cs2)n1)C(N)=O` (stereo not drawn), the minimum inhibitory concentration (MIC) amounted to 0.06 µg/mL (≈ 0.0401 µM) in the data set on Enterococcus faecalis, 0.125 µg/mL (≈ 0.0836 µM) against Staphylococcus aureus and 0.001 µg/mL (≈ 0.000669 µM) in the data set with Streptococcus pneumoniae.

Turning to `C=C(NC(=O)c1csc(-c2nc3c(cc2O)-c2nc(cs2)C(=O)NC(C(C)O)C(=O)N/C(=C(\C)OC)c2nc(cs2)C(=O)NC2c4nc(cs4)C(=O)NC(COC(=O)c4c5c6c(cccc6n4OP(=O)(O)OCCCl)COC(=O)C(OC4CC(C)(O)C(N(C)C)C(C)O4)C2OC5)c2nc-3cs2)n1)C(N)=O` (stereo not drawn), the values for the MIC with Enterococcus faecalis, against Staphylococcus aureus and with Streptococcus pneumoniae were 0.5 µg/mL (≈ 0.316 µM), 0.25 µg/mL (≈ 0.158 µM) and 0.03 µg/mL (≈ 0.019 µM), respectively. The thermodynamic solubility in data set [10] worked out at 530 µg/mL (≈ 335 µM). Also, in the data set with Mus musculus [8], the ED50 was over 10 mg/kg.

On to `C=C(NC(=O)c1csc(-c2nc3c(cc2OP(=O)(O)OCCCl)-c2nc(cs2)C(=O)NC(C(C)O)C(=O)N/C(=C(\C)OC)c2nc(cs2)C(=O)NC2c4nc(cs4)C(=O)NC(COC(=O)c4c5c6c(cccc6n4O)COC(=O)C(OC4CC(C)(O)C(N(C)C)C(C)O4)C2OC5)c2nc-3cs2)n1)C(N)=O` (stereo not drawn), for which the minimum inhibitory concentration (MIC) against Enterococcus faecalis was 1 µg/mL (≈ 0.633 µM); with Staphylococcus aureus it was 1 µg/mL (≈ 0.633 µM); in the data set with Streptococcus pneumoniae, 0.03 µg/mL (≈ 0.019 µM).

In the case of `C=C(NC(=O)c1csc(-c2nc3c(cc2O)-c2nc(cs2)C(=O)NC(C(C)O)C(=O)N/C(=C(\C)OC)c2nc(cs2)C(=O)NC2c4nc(cs4)C(=O)NC(COC(=O)c4c5c6c(cccc6n4OC(=O)NCCOCCOCCOCCOC)COC(=O)C(OC4CC(C)(O)C(N(C)C)C(C)O4)C2OC5)c2nc-3cs2)n1)C(N)=O` (stereo not drawn), the minimum inhibitory concentration (MIC) was found to be 0.125 µg/mL (≈ 0.0748 µM) in the data set with Enterococcus faecalis, 0.125 µg/mL (≈ 0.0748 µM) against Staphylococcus aureus and 0.015 µg/mL (≈ 0.00898 µM) against Streptococcus pneumoniae.
